Results: ChEMBL document CHEMBL3297652, “Acantholactam and pre-neo-kauluamine, manzamine-related alkaloids from the Indonesian marine sponge Acanthostrongylophora ingens” (J Nat Prod, 2014)

Legend:
HeLa = experiment: Cytotoxicity against human HeLa cells after 3 days by MTT assay; type: functional, cell-based; details: 72 h
How it was run: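 HeLa cells were used, following a previously reported procedure. The result was expressed as an IC50 in μM.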

[1] = Inhibition of chymotrypsin-like activity of rat liver proteasome using fluorogenic substrates for 6 hrs
How it was run: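 The chymotrypsin-like activity of the proteasome was measured by a previously reported procedure. Inhibition was expressed as an IC50 in μM.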

[2] = system: Macrophage (Homo sapiens); experiment: Inhibition of cholesterol ester accumulation in human monocyte-derived macrophages at 20 uM

IC50 [1]	SMILES	IC50 (HeLa)	inhibition at 20 µM [2]
0.34 µM	O[C@@H]1CC[C@@]23C[C@]45CN6CCCC/C=C\CC[C@](O)(C=C(c7nccc8c7[nH]c7ccccc78)[C@@H]4CC6)[C@@H]5N2CC[C@@H]1O3	16 µM	91%
0.13 µM	O[C@@H]1CC[C@@]23C[C@]45CN6CCCC/C=C\CC[C@](O)(C=C(c7nccc8c7[nH]c7ccccc78)[C@@H]4CC6)[C@@H]5N2CC[C@@H]1O[C@@]12CC[C@@H](O3)[C@@H](O)CCN1[C@@H]1[C@]3(CN4CCCC/C=C\CC[C@]1(O)C=C(c1nccc5c1[nH]c1ccccc15)[C@@H]3CC4)C2	5.4 µM	92%
33 µM	O=C(O)/C=C\CCCN1C(=O)C[C@]23CN4CCCC/C=C\CC[C@](O)(C=C(c5nccc6c5[nH]c5ccccc56)[C@@H]2CC4)[C@H]13	> 50 µM	0%

SMILES	IC50 [1]	IC50 (HeLa)	inhibition at 20 µM [2]
O[C@]12C=C(c3nccc4c3[nH]c3ccccc34)[C@@H]3CCN(CCCC/C=C\CC1)C[C@@]31C[C@@H]3/C=C\CCCCN3[C@H]12 [MANZAMINE A]	2 µM	13 µM	80%
